# Assay outcomes (PubChem BioAssay)
# TRPC6 inhibitor: blocks the mouse TRPC6 cation channel. Q61143. HEK293-TRPC6, membrane potential dye, ACh-evoked depolarization; hits give low values. B-score at 10 µM. actives 1.1% (n = 310,000);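 active = B-score under library mean minus 3 SD, initial fluorescence not abnormally high, positive integrated signal ratio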;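 note: B-score derived from integrated fluorescence ratio over the kinetic read; more negative B-score means stronger inhibition of depolarization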
# Target sequence (Q61143 whole entry, looked up): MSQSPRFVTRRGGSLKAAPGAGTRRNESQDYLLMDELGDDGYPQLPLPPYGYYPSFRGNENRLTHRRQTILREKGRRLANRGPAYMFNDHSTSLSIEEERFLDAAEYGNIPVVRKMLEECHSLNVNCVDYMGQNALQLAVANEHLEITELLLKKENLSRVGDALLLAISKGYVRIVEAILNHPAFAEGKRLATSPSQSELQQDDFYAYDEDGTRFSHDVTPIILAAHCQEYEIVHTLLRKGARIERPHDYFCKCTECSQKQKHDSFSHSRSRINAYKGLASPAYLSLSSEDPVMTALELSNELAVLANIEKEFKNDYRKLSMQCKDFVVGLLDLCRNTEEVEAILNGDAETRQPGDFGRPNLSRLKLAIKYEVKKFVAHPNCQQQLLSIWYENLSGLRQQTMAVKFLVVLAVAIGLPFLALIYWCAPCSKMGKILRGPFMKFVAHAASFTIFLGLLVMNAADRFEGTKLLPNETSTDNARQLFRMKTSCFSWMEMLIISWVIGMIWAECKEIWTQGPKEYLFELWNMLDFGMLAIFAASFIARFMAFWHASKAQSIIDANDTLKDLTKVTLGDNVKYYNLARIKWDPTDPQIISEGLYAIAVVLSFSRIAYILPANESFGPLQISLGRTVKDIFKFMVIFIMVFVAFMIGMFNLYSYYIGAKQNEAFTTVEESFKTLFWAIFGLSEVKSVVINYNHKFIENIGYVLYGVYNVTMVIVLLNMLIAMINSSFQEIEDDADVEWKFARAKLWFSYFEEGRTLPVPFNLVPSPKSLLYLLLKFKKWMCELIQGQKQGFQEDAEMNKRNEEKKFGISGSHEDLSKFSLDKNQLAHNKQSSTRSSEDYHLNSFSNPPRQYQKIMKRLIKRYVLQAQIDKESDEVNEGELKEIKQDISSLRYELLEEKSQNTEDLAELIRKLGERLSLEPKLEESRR
# TRPC4 inh: TRPC4 (mouse) channel inhibition | actives 0.39% (n = 300,000) | AID 2247 | HEK293 TRPC4beta/mu-opioid, DAMGO-evoked Fluo4 calcium flux; hits give low values | B-score at 10 µM;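 active = B-score over 3 SD under the library average, no early fluorescence shift, positive overall ratio signal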
#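 Material: HEK293 cells with stable TRPC4beta plus mu-opioid receptor expression; probe or stimulus: DAMGO in two steps, submaximal then maximal; technique: Fluo4 calcium fluorescence by kinetic imaging, 5 s 1 Hz baseline; measure: integrated fluorescence ratio relative to baseline, converted to per-well B score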
# TRPC4 potent: TRPC4 (mouse) allosteric potentiation; HEK293 TRPC4beta/mu-opioid, DAMGO EC20, Fluo-4 Ca2+ flux; hits give high values; B-score at 10 µM; actives 0.42% (n = 310,000); AID 2227;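 active = B-score of calcium response area above 5 SD of library B-scores, with initial fluorescence ratio within 5 SD of library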;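 note: B-score of integrated fluorescence ratio over time as area under calcium response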
# TRPC6 act: activates the mouse TRPC6 cation channel; Q61143; HEK293-TRPC6 membrane potential dye fluorescence; hits give high values; B-score at 10 µM; actives 0.13% (n = 310,000); AID 2550;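 active = B-score of the integrated fluorescence ratio above library mean plus 3 SD, and starting fluorescence ratio within library mean plus 5 SD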;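 note: higher score means more depolarization so channel activation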
# TRPC4 act: activators of mouse TRPC4 channel. Q9QUQ5. AID 2237. HEK293 TRPC4beta/mu-opioid, Fluo4 calcium fluorescence; hits give high values. B-score at 10 µM. actives 0.49% (n = 310,000);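 active = B-score above 5 SD of library B-scores, and initial fluorescence ratio not above library mean plus 5 SD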;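 note: positive B-score marks a calcium rise read as TRPC4 activation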
#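 System: HEK293 cells stably co-expressing mouse TRPC4beta and mu-opioid receptor; Schedule: Fluo4 dye loading 45 min at room temperature, 110 s recording; Detection: Fluo4 fluorescence, kinetic; Evaluation: B-scored integrated calcium fluorescence ratio; Controls: buffer (low) and maximal DAMGO (high).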
# Numbers without * were called inactive; i = inactive. This is a sample that favours compounds with a hit; in the whole collection about 2.3% have one here.
SMILES,TRPC6 inhibitor,TRPC4 inh,TRPC4 potent,TRPC6 act,TRPC4 act
Cc1ccccc1-n1nnnc1SCC(=O)Nc1ccc(N2CCN(C)CC2)cc1,i,i,i,i,i
Cc1ccc(O)c(Nc2nc(-c3ccccc3)nc3ccccc23)c1,i,i,i,i,i
COc1ccc(CCNC(=O)c2cc3c(=O)n4ccccc4nc3n(C3CCCCC3)c2=N)cc1OC,i,i,i,i,i
CN(C)C(CNc1ncnc2sccc12)c1ccccc1 (stereo not given),i,i,i,i,75*
CCC(CC)C(=O)Nc1nnc(S(=O)(=O)N2CCCc3ccccc32)s1,i,i,i,i,i
Cc1[nH]c2ccccc2c1C(c1ccncc1)N1CCN(c2ccccn2)CC1 (stereo not given),i,i,i,i,49*
O=C(CSc1nnc(CNC(=O)c2cccs2)o1)Nc1ccccc1F,i,i,i,i,i
COc1cc(C2NCCc3c2[nH]c2ccccc32)ccc1OC(C)C (stereo not given),-6.09*,i,i,i,i
CCCN(CCC)CCNC(=O)CCC(=O)Nc1ccc2nc(N3CCN(C)CC3)cc(C)c2c1,i,i,i,i,87*
N=c1c(C(=O)NCc2ccco2)cc2c(=O)n3ccccc3nc2n1Cc1ccc(Cl)cc1,i,i,13*,i,i
CC(=O)c1nn(-c2cccc(C)c2)cc1C(=O)c1cccc(Br)c1,i,i,i,i,i
CCCN1CCC(NC(=O)Cc2ccc(C)cc2)CC1,i,i,10*,i,62*
CCOc1ccccc1Nc1ncnc2ccc(Br)cc12,i,i,i,i,i
Cc1nc(N2CCN(c3ccccn3)CC2)c2c(C)c(C(=O)N3CCN(c4ccccc4F)CC3)sc2n1,i,-9*,i,i,i
CCCNCC(O)Cn1c2ccccc2n2c(=O)cc(C)c(C#N)c12 (stereo not given),i,i,i,i,i
CCCCn1c(=NC(=O)c2cccnc2)c(C(=O)OCC)cc2c(=O)n3ccccc3nc21,i,i,46*,i,i
COc1ccc(C2C(C(N)=O)=C(C)Nc3nc(CCCO)nn32)cc1 (stereo not given),i,i,i,i,i
COc1ccc(C(CNc2ncnc3sccc23)N(C)C)cc1OC (stereo not given),i,i,i,i,45*
CCOC(=O)Cn1c2c(c(=N)c3ccccc31)CCC2,i,i,i,i,i
Cc1ccc(S(=O)(=O)NCCNC(=O)CN2CCOCC2)cc1,i,i,i,i,i
NS(=O)(=O)c1ccc(CCNS(=O)(=O)Cc2ccc(Cl)cc2)cc1,i,i,i,i,i
CCOc1ccc(S(=O)(=O)NCC2CCCO2)c2ccccc12 (stereo not given),i,i,i,i,i
CCOC(=O)c1cnc2cc(-c3ccc(Br)cc3)nn2c1C,i,i,i,i,i
C=CCN1CCN(C(=O)c2ccc3c(c2)OCO3)CC1,i,i,i,i,i
COCCNC(=O)/C(C#N)=C/c1ccc(N2CCOCC2)o1,i,i,i,i,i
SMILES,TRPC6 inhibitor,TRPC4 inh,TRPC4 potent,TRPC6 act,TRPC4 act
O=C1CCCc2ccccc2N1Cc1ccccc1,i,i,i,i,i
COc1ccc(OC)c(NC(=O)COC(=O)Cc2ccc(-c3ccccc3)cc2)c1,i,i,21*,i,i
CCCCN(C)CCCNC(=O)CN1N=C(c2ccc(Cl)cc2)CCC1=O,i,i,12*,i,102*
Cc1ccc(C)c(N2C(=O)c3ccc(C(=O)OCC(=O)c4c(N)n(C)c(=O)n(C)c4=O)cc3C2=O)c1,i,i,11*,i,i
Cc1ccc(-n2nc3ccc(NC(=O)/C=C/c4ccco4)cc3n2)cc1,i,i,i,i,i
Cc1cc(NS(=O)(=O)c2ccc(NC(=O)COc3ccc(Cl)c(C)c3)cc2)no1,i,-6*,i,i,i
O=C(C1CCN(CC2CC=CCC2)CC1)N(CCc1ccccc1)Cc1ccccc1 (stereo not given),i,-5*,i,i,i
CC1(C)C(=O)NC(=O)N1Cc1ccccc1,i,i,i,i,76*
O=C(O)C1CCCCC1C(=O)NCCc1ccc(F)cc1 (stereo not given),i,i,10*,i,i
COc1cc(CN2CCCC(C(=O)N3CCc4ccccc4C3)C2)cc(OC)c1OC (stereo not given),i,i,i,i,55*
Cc1ccn2c(NC3CCCCC3)c(C(C)C)nc2c1,i,-7*,i,i,i
O=C(COC(=O)c1nc(Cl)ccc1Cl)c1ccccc1Cl,i,i,137*,i,i
CCOC(=O)c1cnc2ccc(OC)cc2c1NCc1ccccc1,i,i,i,i,i
O=c1c2ccc(Cl)cc2nc(-c2ccc([N+](=O)[O-])cc2)n1O,i,i,i,i,63*
COc1ccc(CCNC(=O)Cn2cnc3c(cnn3C(C)(C)C)c2=O)cc1OC,i,i,26*,i,i
O=C(CCC1CCCN(C(=O)c2cc3ccccc3o2)C1)NCc1ccc(F)c(F)c1 (stereo not given),i,i,i,i,i
O=C(c1ccccc1)N1CCN(c2ccc([N+](=O)[O-])cc2-n2cccc2)CC1,i,i,i,i,i
CN(C)C(=S)Nc1ccc2ccccc2c1,i,i,i,i,i
O=C(O)CC(c1cccc2ccccc12)N1Cc2ccccc2C1=O (stereo not given),i,i,34*,i,i
COc1cccc(CNc2ccc([N+](=O)[O-])cc2Cl)c1O,i,i,i,i,i
CC(C)Cc1ccc(C(C)C(=O)Nc2ccc(O)cc2)cc1 (stereo not given),i,i,i,i,52*
Cc1ccc(F)cc1NC(=O)C1CC(=O)N(CCc2ccccc2)C1 (stereo not given),i,i,i,i,i
Cc1ccc(C(=O)NC(=S)NNC(=O)c2ccccc2[N+](=O)[O-])cc1,i,i,i,i,53*
CC(C)(C)N=C1NN=C(c2ccc(Cl)cc2)CS1,i,i,i,i,i
CCCCN(C(=O)C(C)Oc1cccc(Cl)c1)c1c(N)n(CCC)c(=O)[nH]c1=O (stereo not given),i,i,i,i,i
CCOC(=O)c1cnc2ccc(Br)cc2c1NCCCN1CCOCC1,i,i,i,i,i
